pEC50, pIC50: −log10 of the molar value. In brackets after ≈: the same amount, converted by molar mass.
Assays:
Cytochrome P450 2C9 = Cytochrome P450 2C9 (Homo sapiens, UniProt P11712); test: Inhibition of CYP2C9 (unknown origin); assay type: ADME
Summary of the method: (§1)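 Inhibition of CYP1A2, 2C9, 2C19, 2D6 and 3A4, read out as IC50. The highest concentration tested was 40 μM.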

[1] = Half life in cynomolgus monkey at 2 mg/kg, iv; assay type: ADME, organism-based, Macaca fascicularis; details: in vivo
Summary of the method: (§2)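 Dog and monkey iv PK: 2 mg/kg given by iv administration. Clearance (mL min⁻¹ kg⁻¹), Vss, T1/2 (h) and MRT (h) were derived.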

Cytochrome P450 2C19 = Cytochrome P450 2C19 (Homo sapiens, UniProt P33261); test: Inhibition of CYP2C19 (unknown origin); assay type: ADME; summary of the method: as §1
Sequence of Cytochrome P450 2C19 (P33261 whole entry): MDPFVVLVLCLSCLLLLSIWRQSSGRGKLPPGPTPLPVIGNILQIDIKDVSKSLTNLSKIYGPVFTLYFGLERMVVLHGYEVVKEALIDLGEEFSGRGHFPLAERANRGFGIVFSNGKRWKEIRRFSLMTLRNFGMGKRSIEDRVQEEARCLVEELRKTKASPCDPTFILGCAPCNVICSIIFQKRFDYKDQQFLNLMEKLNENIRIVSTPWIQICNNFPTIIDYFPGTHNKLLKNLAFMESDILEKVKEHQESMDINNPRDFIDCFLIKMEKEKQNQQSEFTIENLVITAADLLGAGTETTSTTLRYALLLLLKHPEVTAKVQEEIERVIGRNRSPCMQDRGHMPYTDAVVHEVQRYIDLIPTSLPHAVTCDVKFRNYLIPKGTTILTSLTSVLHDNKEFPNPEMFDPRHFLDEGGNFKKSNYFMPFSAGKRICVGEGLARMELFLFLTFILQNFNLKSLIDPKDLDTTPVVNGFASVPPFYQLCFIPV

[2] = Metabolic stability in rabbit liver microsomes assessed as half life; assay type: ADME, Oryctolagus cuniculus, Microsome
Summary of the method: (§3)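 Liver microsomes from human, rat, mouse, dog, cynomolgus monkey and rabbit were incubated with compound. Stability is reported as half-life (T1/2, min). Values are means of at least three separate experiments.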

[3] = Time during which drug concentration exceed invitro IC50 for TYK2 in mouse whole blood assessed as decrease in IFNalpha-induced STAT1 phosphorylation in C57BL/6 mouse at 30 mg/kg, po via gavage bid for 9 days with first dose given prior to first IL23 challenge and twice a day thereafter; assay type: ADME, organism-based; details: in vivo, 216 h
Summary of the method: (§4)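 Drug levels were measured in the animals of the IL-23 acanthosis study, dosed orally twice daily. The duration was the time, in hours, that levels stayed at or above the in vitro mouse whole blood IC50 for IFNα-induced pSTAT1.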

Cytochrome P450 3A4 [4] = target: T1, Cytochrome P450 3A4 (Homo sapiens, UniProt P08684); test: Inhibition of CYP3A4 (unknown origin); assay type: ADME; summary of the method: as §1
T1 sequence (P08684 whole entry): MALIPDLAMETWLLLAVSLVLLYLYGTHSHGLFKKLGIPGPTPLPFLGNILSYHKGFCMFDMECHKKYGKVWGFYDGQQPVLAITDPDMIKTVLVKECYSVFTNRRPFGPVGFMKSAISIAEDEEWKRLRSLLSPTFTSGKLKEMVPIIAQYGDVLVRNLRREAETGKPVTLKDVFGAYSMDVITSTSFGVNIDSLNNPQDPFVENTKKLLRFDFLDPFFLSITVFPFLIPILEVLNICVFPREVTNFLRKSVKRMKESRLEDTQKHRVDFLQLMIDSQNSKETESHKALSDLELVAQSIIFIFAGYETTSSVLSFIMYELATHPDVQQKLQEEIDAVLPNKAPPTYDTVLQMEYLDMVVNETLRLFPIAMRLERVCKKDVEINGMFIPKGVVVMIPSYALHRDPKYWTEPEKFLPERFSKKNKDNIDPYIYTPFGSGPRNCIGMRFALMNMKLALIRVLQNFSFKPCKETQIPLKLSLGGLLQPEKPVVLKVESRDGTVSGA

[5] = Metabolic stability in human liver microsomes assessed as half life; assay type: ADME, Microsome; summary of the method: as §3
[6] = Time during which drug concentration exceed invitro IC50 for TYK2 in mouse whole blood assessed as decrease in IFNalpha-induced STAT1 phosphorylation in C57BL/6 mouse at 7.5 mg/kg, po via gavage bid for 9 days with first dose given prior to first IL23 challenge and twice a day thereafter; assay type: ADME, organism-based; details: in vivo, 216 h; summary of the method: as §4
[7] = Protein binding in cynomolgus monkey assessed as unbound fraction; assay type: ADME, Macaca fascicularis
[8] = Half life in C57BL/6 mouse at 1 mg/kg, iv; assay type: ADME, organism-based; details: in vivo
Summary of the method: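 Mouse iv PK: 1 mg/kg in 80% PEG 400/20% water. Terminal half-life reported in hours.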

[9] = Volume of distribution at steady state in cynomolgus monkey at 2 mg/kg, iv; assay type: ADME, organism-based, Macaca fascicularis; details: in vivo, read-out: Vdss
Summary of the method: (§5)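 Single intravenous dose in 80% PEG 400/20% water. V_ss was taken from the iv plasma PK profile.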

[10] = Volume of distribution at steady state in dog at 2 mg/kg, iv; assay type: ADME, organism-based, Canis lupus familiaris; details: in vivo, read-out: Vdss; summary of the method: as §5
[11] = Protein binding in mouse assessed as unbound fraction; assay type: ADME
[12] = Volume of distribution at steady state in C57BL/6 mouse at 1 mg/kg, iv; assay type: ADME, organism-based; details: in vivo, read-out: Vdss; summary of the method: as §5
[13] = Metabolic stability in mouse liver microsomes assessed as compound remaining incubated for 10 mins; assay type: ADME, Microsome; details: read-out: Stability
Summary of the method: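 Mouse liver microsomal stability, reported as percent of parent remaining after a 10 min incubation. Values are means of at least three experiments unless otherwise noted.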

[14] = Oral bioavailability in C57BL/6 mouse at 10 mg/kg; assay type: ADME, organism-based; details: in vivo
Summary of the method: (§6)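 Oral PK: single dose of 10 mg/kg as a solution in ethanol/TPGS/PEG 300 (5:5:90) given to mouse, dog and monkey. Cmax (μM), AUC (μM × h) and bioavailability F (%) were derived, with F taken against the iv arm.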

Mus musculus [15] = test: Antiinflammatory activity in CD40-induced colitis model of SCID mouse assessed as inhibition of histological scores in intestine at 50 mg/kg, po administered twice daily relative to control; assay type: functional
Summary of the method: (§7)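 Colitis induced by anti-CD40 in SCID mice. Compound was given orally at 50 mg/kg twice daily. Read-outs were peak weight loss (IL-12 driven) and histological scores.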

[16] = Clearance in cynomolgus monkey at 2 mg/kg, iv; assay type: ADME, organism-based, Macaca fascicularis; details: in vivo; summary of the method: as §2
[17] = AUC in cynomolgus monkey at 10 mg/kg, po; assay type: ADME, organism-based, Macaca fascicularis; details: in vivo; summary of the method: as §6
Cytochrome P450 3A4 [18] = target: T1, Cytochrome P450 3A4; test: Induction of CYP3A4 (unknown origin) by PXR-transactivation assay; assay type: ADME
Summary of the method: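 CYP3A4 induction measured by PXR transactivation, read out as EC50. The highest concentration tested was 40 μM.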

[19] = Permeability coefficient, Kp across apical to basolateral side in human Caco2 cells; assay type: ADME, cell-based; details: Caco-2, read-out: permeability
Summary of the method: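 Caco-2 monolayer permeability measured in both directions, apical-to-basal and basal-to-apical, reported as Pc in nm/s. An efflux ratio was calculated from the two directions.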

[20] = MRT in C57BL/6 mouse at 1 mg/kg, iv; assay type: ADME, organism-based; details: in vivo
Summary of the method: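 Mouse iv PK: 1 mg/kg given in 80% PEG 400/20% water. Clearance (mL min⁻¹ kg⁻¹) and MRT (h) were derived.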

[21] = Aqueous solubility of crystalline free base form of compound at pH 7.4; assay type: physicochemical; details: aqueous medium
Summary of the method: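 Aqueous solubility of the crystalline free base, measured at pH 7.4 and reported in μg/mL.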

[22] = Cmax in cynomolgus monkey at 10 mg/kg, po; assay type: ADME, organism-based, Macaca fascicularis; set-up: dose 10 mg/kg, route oral; details: in vivo; summary of the method: as §6
[23] = Oral bioavailability in dog at 10 mg/kg; assay type: ADME, organism-based, Canis lupus familiaris; details: in vivo; summary of the method: as §6
[24] = MRT in cynomolgus monkey at 2 mg/kg, iv; assay type: ADME, organism-based, Macaca fascicularis; details: in vivo; summary of the method: as §2
[25] = Drug metabolism in C57BL/6 mouse assessed as N-dealkylation of compound by measuring primary amide metabolite formation in mouse plasma by deuterium kinetic isotope effect; assay type: ADME
Summary of the method: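 Circulating primary amide metabolite, formed by N-dealkylation of the deuteromethyl amide, was measured in the mouse, dog and monkey PK studies (10 mg/kg po; iv arms). The lower limit of detection was about 2 nM.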

Cytochrome P450 2D6 = Cytochrome P450 2D6 (Homo sapiens, UniProt P10635); test: Inhibition of CYP2D6 (unknown origin); assay type: ADME; summary of the method: as §1
Sequence of Cytochrome P450 2D6 (P10635 whole entry): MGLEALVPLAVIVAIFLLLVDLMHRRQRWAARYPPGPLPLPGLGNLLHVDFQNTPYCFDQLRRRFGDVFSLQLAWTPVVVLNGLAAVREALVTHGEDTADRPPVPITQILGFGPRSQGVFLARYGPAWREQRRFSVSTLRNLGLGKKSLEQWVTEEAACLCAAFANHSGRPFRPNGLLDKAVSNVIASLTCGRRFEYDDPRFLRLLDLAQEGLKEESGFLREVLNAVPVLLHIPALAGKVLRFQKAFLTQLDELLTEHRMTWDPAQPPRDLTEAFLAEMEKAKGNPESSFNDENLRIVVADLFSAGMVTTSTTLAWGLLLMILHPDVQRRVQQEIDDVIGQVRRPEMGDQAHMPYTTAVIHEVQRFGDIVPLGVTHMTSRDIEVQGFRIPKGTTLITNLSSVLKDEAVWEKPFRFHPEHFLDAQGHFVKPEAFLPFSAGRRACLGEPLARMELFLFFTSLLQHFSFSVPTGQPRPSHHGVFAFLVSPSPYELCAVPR

[26] = Clearance in dog at 2 mg/kg, iv; assay type: ADME, organism-based, Canis lupus familiaris; details: in vivo; summary of the method: as §2
[27] = Metabolic stability in dog liver microsomes assessed as half life; assay type: ADME, Canis lupus familiaris, Microsome; summary of the method: as §3
[28] = Metabolic stability in mouse liver microsomes assessed as half life; assay type: ADME, Microsome; summary of the method: as §3
[29] = Metabolic stability in rat liver microsomes assessed as half life; assay type: ADME, Microsome; summary of the method: as §3
[30] = AUC in C57BL/6 mouse at 10 mg/kg, po; assay type: ADME, organism-based; details: in vivo; summary of the method: as §6
[31] = Cmax in dog at 10 mg/kg, po; assay type: ADME, organism-based, Canis lupus familiaris; set-up: dose 10 mg/kg, route oral; details: in vivo; summary of the method: as §6
[32] = Half life in dog at 2 mg/kg, iv; assay type: ADME, organism-based, Canis lupus familiaris; details: in vivo; summary of the method: as §2
[33] = Cmax in C57BL/6 mouse at 10 mg/kg, po; assay type: ADME, organism-based; set-up: dose 10 mg/kg, route oral; details: in vivo; summary of the method: as §6
hERG (KCNH2) = hERG (KCNH2) (Homo sapiens, UniProt Q12809); test: Inhibition of human ERG at 10 uM by patch-clamp assay relative to control
Sequence of hERG (KCNH2) (Q12809 whole entry): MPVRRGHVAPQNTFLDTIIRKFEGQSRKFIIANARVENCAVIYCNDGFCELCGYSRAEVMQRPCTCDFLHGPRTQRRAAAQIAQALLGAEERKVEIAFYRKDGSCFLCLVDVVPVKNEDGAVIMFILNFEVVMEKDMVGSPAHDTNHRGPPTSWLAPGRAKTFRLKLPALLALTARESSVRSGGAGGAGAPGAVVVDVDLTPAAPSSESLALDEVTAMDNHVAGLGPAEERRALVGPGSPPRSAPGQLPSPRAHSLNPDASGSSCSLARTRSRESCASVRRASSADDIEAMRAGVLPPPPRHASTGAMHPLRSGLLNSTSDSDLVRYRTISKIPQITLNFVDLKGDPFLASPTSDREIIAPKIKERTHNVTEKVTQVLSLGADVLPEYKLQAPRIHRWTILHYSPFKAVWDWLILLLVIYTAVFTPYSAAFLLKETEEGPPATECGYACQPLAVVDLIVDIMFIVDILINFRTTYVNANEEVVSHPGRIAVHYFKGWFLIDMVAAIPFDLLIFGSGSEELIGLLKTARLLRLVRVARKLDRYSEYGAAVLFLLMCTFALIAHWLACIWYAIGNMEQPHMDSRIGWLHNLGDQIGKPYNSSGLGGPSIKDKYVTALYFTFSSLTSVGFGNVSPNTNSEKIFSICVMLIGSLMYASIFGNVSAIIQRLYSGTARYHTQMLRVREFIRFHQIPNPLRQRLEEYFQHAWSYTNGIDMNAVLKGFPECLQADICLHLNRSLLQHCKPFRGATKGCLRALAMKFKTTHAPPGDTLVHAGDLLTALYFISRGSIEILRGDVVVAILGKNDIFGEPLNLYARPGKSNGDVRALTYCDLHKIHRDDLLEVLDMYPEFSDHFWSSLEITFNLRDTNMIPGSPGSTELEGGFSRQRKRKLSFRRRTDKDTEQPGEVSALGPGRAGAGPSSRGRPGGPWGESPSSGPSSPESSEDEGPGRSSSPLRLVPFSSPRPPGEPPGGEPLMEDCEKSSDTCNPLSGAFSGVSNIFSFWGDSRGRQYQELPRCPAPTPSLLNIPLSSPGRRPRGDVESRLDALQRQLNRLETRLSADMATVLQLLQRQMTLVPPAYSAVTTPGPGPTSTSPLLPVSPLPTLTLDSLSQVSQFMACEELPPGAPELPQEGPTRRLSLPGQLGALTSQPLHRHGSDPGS
Summary of the method: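 hERG potassium channel patch clamp assay, read as percent inhibition at 10 μM (n = 7).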

[34] = Metabolic stability in cynomolgus monkey liver microsomes assessed as half life; assay type: ADME, Macaca fascicularis, Microsome; summary of the method: as §3
[35] = Oral bioavailability in cynomolgus monkey at 10 mg/kg; assay type: ADME, organism-based, Macaca fascicularis; details: in vivo; summary of the method: as §6
[36] = AUC in dog at 10 mg/kg, po; assay type: ADME, organism-based, Canis lupus familiaris; details: in vivo; summary of the method: as §6
Mus musculus [37] = test: Antiinflammatory activity in CD40-induced colitis model of SCID mouse assessed as inhibition of IL-2 driven body weight loss at 50 mg/kg, po administered twice daily relative to control; assay type: functional; details: in the assay text read “IL-12 driven” for “IL-2 driven”; summary of the method: as §7

Sequence of Cytochrome P450 2C9 (P11712 whole entry): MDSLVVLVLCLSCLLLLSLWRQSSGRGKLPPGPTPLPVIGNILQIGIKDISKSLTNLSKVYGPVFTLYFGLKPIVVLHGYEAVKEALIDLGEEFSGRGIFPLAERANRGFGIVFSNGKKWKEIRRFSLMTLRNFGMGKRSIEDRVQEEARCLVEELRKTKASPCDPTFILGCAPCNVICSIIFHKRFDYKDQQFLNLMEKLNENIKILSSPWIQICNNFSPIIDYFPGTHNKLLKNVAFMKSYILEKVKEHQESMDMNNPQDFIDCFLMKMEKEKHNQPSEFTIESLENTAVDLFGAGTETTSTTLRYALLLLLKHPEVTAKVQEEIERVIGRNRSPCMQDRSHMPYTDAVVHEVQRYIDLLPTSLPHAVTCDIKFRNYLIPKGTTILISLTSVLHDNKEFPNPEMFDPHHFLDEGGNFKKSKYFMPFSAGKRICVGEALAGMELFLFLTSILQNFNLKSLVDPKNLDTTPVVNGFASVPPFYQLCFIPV

pIC50 (Cytochrome P450 2C9): < 4.40
half-life [1]: 5.3 h
pIC50 (Cytochrome P450 2C19): < 4.40
half-life [2]: > 2 h
T>IC50 [3]: 24 h
pIC50 (Cytochrome P450 3A4 [4]): < 4.40
half-life [5]: > 2 h
T>IC50 [6]: 19 h
fraction unbound [7]: 0.12
half-life [8]: 4.2 h
Vd [9]: 2 L/kg
Vd [10]: 2.3 L/kg
fraction unbound [11]: 0.15
Vd [12]: 2.9 L/kg
remaining at 10 min [13]: 89%
bioavailability [14]: 122%
clearance [16]: 4.8 mL/min/kg
AUC [17]: 75.7 µM·h
pEC50 (Cytochrome P450 3A4 [18]): < 4.40
Papp A→B [19]: 7 ×10⁻⁶ cm/s
MRT [20]: 3.6 h
solubility [21]: 5.2 µg/mL (≈ 12.2 µM)
Cmax [22]: 5.9 µM
bioavailability [23]: 128%
MRT [24]: 7 h
Drug metabolism [25]: < 2 nM
pIC50 (Cytochrome P450 2D6): < 4.40
clearance [26]: 6.8 mL/min/kg
half-life [27]: > 2 h
half-life [28]: > 2 h
half-life [29]: > 2 h
AUC [30]: 36.4 µM·h
Cmax [31]: 6.9 µM
half-life [32]: 4.6 h
Cmax [33]: 7.5 µM
half-life [34]: > 2 h
bioavailability [35]: 87%
AUC [36]: 73.6 µM·h
SMILES: [2H]C([2H])([2H])NC(=O)c1nnc(NC(=O)C2CC2)cc1Nc1cccc(-c2ncn(C)n2)c1OC [DEUCRAVACITINIB]
inhibition in vivo at 50 mg/kg (Mus musculus [15]): 70%
inhibition at 10 µM (hERG (KCNH2)): 26%
inhibition in vivo at 50 mg/kg (Mus musculus [37]): 99%
